Consider twelve molecules from ChEMBL document CHEMBL1151724, “Sesquiterpene lactones from Gonospermum gomerae and G. fruticosum and their cytotoxic activities” (J Nat Prod, 2008).

SMILES strings stand for the structures. Activity calls are given as the source filed them. No cut-off for these calls is given here.

Experiment [1] concerns HL-60. Kind of experiment: Cell cycle arrest in human HL-60 cells assessed as accumulation at G2-M phase at 30 uM after 48 hrs by flow cytometry. The class given is functional. An outline of the steps:
(§1)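 Cells grown in RPMI 1640 with 10% heat-inactivated FBS at 37 °C, 5% CO2, exposed to 30 µM for 48 h. Washed in ice-cold PBS, fixed in 75% ethanol at -20 °C for 1 h, then stained with 50 µg/mL propidium iodide plus 100 µg/mL RNase A for 1 h at 37 °C in the dark. Phase distribution read by flow cytometry; mean ± SEM of two experiments.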
(In flow cytometry, cells or beads pass a laser one at a time.)

In experiment [2] the test system is HL-60. Kind of experiment: Cell cycle arrest in human HL-60 cells assessed as accumulation at S phase at 30 uM after 48 hrs by flow cytometry. Format: functional. The essentials:
as §1

Experiment [3] relates to HL-60. Kind of experiment: Cell cycle arrest in human HL-60 cells assessed as accumulation at G0/G1 phase at 30 uM after 48 hrs by flow cytometry. The class given is functional. The essentials:
as §1

Experiment [4] deals with HL-60. Briefly: Cell cycle arrest in human HL-60 cells assessed as accumulation at sub G0/G1 phase at 30 uM after 48 hrs by flow cytometry. Format: functional. An outline of the steps:
as §1

Another experiment relates to A549. Kind of experiment: Cytotoxicity against human A549 cells after 72 hrs by MTT assay. Conditions: A549, 72 h. Format: functional, cell-based. The essentials:
(§2)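 Exponentially growing cells, 1 × 10^4 per well in RPMI 1640 with 10% FBS, treated with 0.3-100 µM for 72 h. DMSO at most 0.1% (v/v). Viability read by MTT reduction as absorbance at 570 nm and expressed as survival relative to control wells. IC50 obtained by curve fitting; means ± SE of three independent experiments, each in triplicate.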
For orientation: Tetrazolium dyes change colour on reduction, which living cells bring about.

Another experiment deals with U-937. Kind of experiment: Cytotoxicity against human U937 cells after 72 hrs by MTT assay. The class given is functional, cell-based. Particulars: U-937, 72 h. An outline of the steps:
as §2

Experiment [5] deals with HL-60. Briefly: Cytotoxicity against human HL-60 cells after 72 hrs by MTT assay. The class given is functional, cell-based. Particulars: HL-60, 72 h. An outline of the steps:
as §2

In experiment [6] the test system is SK-MEL-1. Kind of experiment: Cytotoxicity against human SK-MEL-1 cells after 72 hrs by MTT assay. The class given is functional, cell-based. Particulars: SK-MEL-1, 72 h. The essentials:
as §2

The test system of experiment [7] is HL-60. Kind of experiment: Induction of apoptosis in human HL-60 cells upto 30 uM after 48 hrs by flow cytometry. Format: functional, cell-based. An outline of the steps:
(§3)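 HL-60 cells exposed to 30 µM for 48 h. Hypodiploid (apoptotic) fraction quantified by flow cytometry; average ± SE of triplicate determinations from a representative experiment.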

In experiment [8] the test system is HL-60. Kind of experiment: Effect on cell death in human HL-60 cells assessed as induction of procaspase 3 cleavage at 30 uM. The class given is functional, cell-based. The essentials:
(§4)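 HL-60 cells (1 × 10^6) treated in RPMI 1640, lysed in Tris-HCl pH 6.8 with 2% SDS and boiled. Lysates run on 12% SDS-PAGE, transferred to PVDF and probed with anti-caspase-3, -6 or -7 antibodies, then HRP secondary. Bands detected by chemiluminescence; loading checked by Ponceau S staining. One representative blot of three.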

For experiment [9], the system named is HL-60. Briefly: Induction of apoptosis in human HL-60 cells at 30 uM after 48 hrs by flow cytometry. The class given is functional. An outline of the steps: as §3
For experiment [10], the system named is HL-60. Briefly: Induction of apoptosis in human HL-60 cells assessed as internucleosomal DNA fragmentation at 30 uM after 24 hrs by ethidium bromide assay. Format: functional, cell-based. An outline of the steps: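 HL-60 cells exposed to 30 µM for 24 h. Total cellular DNA isolated, electrophoresed on 2% agarose, stained with ethidium bromide and inspected under UV for internucleosomal laddering.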

For experiment [11], the system named is SK-MEL-1. Briefly: Induction of apoptosis in human SK-MEL-1 cells assessed as apoptotic bodies at 30 uM after 24 hrs by fluorescence microscopy. The class given is functional, cell-based. An outline of the steps:
(§5)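 HL-60 or SK-MEL-1 cells exposed to 30 µM, then DNA-stained with Hoechst 33258 (bisbenzimide). Chromatin condensation, fragmentation and apoptotic bodies assessed by fluorescence microscopy.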

In experiment [12] the test system is SK-MEL-1. Briefly: Induction of apoptosis in human SK-MEL-1 cells assessed as fragmentated and condensed chromatin at 30 uM after 24 hrs by fluorescence microscopy. Format: functional, cell-based. The essentials:
as §5

Experiment [13] concerns HL-60. Briefly: Induction of apoptosis in human HL-60 cells assessed as apoptotic bodies at 30 uM after 24 hrs by fluorescence microscopy. The class given is functional, cell-based. The essentials:
as §5

In experiment [14] the test system is HL-60. Kind of experiment: Induction of apoptosis in human HL-60 cells assessed as fragmentated and condensed chromatin at 30 uM after 24 hrs by fluorescence microscopy. The class given is functional, cell-based. An outline of the steps:
as §5

The test system of experiment [15] is HL-60. Briefly: Effect on cell death in human HL-60 cells assessed as induction of procaspase 6 cleavage at 30 uM. Format: functional, cell-based. An outline of the steps: as §4
Experiment [16] deals with HL-60. Briefly: Effect on cell death in human HL-60 cells assessed as induction of procaspase 7 cleavage at 30 uM. The class given is functional, cell-based. An outline of the steps:
as §4

As for `COc1cc([C@@H]2c3cc4c(cc3[C@@H](O[C@@H]3O[C@@H]5CO[C@@H](C)O[C@H]5[C@H](O)[C@H]3O)[C@H]3COC(=O)[C@H]23)OCO4)cc(OC)c1O` [ETOPOSIDE], the Activity was found to be 2.6% in the experiment with HL-60 [1], 17.1% in the experiment on HL-60 [2], 29.4% in the experiment with HL-60 [3] and 47.7% in the experiment on HL-60 [4]. Moreover, the IC50 (usually the midpoint of a concentration-inhibition curve) in the experiment on A549 is 5.9 µM; with U-937, 0.92 µM; in the experiment on HL-60 [5], 0.25 µM; with SK-MEL-1 [6], greater than 30 µM.

Regarding `C=C1C[C@@H]2OC(=O)C(=C)[C@H]2[C@H](OC(=O)/C(C)=C\C)/C=C(\C)CCC1=O`, in the experiment on HL-60 [7], the outcome was inactive.

As for `C=C1C(=O)O[C@H]2/C=C(/C)[C@@H](OC(C)=O)CC/C(C)=C/[C@@H](OC(=O)/C(C)=C/C)[C@H]12`, the outcome in the experiment with HL-60 [7] was inactive.

In the case of `C=C1C(=O)O[C@H]2/C=C(/C)[C@@H](O)CC/C(C)=C/[C@@H](OC(=O)/C(C)=C/C)[C@H]12`, the result with HL-60 [7] was inactive.

Consider `C=C1C(=O)O[C@H]2C[C@@]3(C)[C@H](OC(C)=O)CC[C@@](C)(O)[C@H]3[C@@H](OC(C)=O)[C@H]12`, for which the result in the experiment with HL-60 [8], in the experiment on HL-60 [10], in the experiment with SK-MEL-1 [11], in the experiment with SK-MEL-1 [12], in the experiment with HL-60 [13] and with HL-60 [14] was Active. In addition, the outcome in the experiment on HL-60 [15] and in the experiment on HL-60 [16] was Active. The Activity in the experiment on HL-60 [9] was 12%; in the experiment with HL-60 [1], 21.8%; in the experiment on HL-60 [2], 21.5%; in the experiment with HL-60 [3], 39.3%; in the experiment with HL-60 [4] it was 11.8%. Further, the IC50 in the experiment on A549 is greater than 100 µM; in the experiment on U-937 it was 10.4 µM; in the experiment with HL-60 [5], 13.3 µM; with SK-MEL-1 [6] it was 27.9 µM.

On to `C=C1C(=O)O[C@H]2[C@H]1[C@@H](O)C[C@@]1(C)[C@H](O)CCC(=C)[C@@H]21`, for which, in the experiment on HL-60 [7], the outcome was inactive.

Take `C=C1C(=O)O[C@H]2C[C@@]3(C)[C@H](OC(C)=O)CCC(=C)[C@H]3[C@@H](OC(=O)/C(C)=C/C)[C@H]12`: in the experiment on HL-60 [7], the outcome was inactive.

`C=CC(C)(O)C/C=C/C(C)(O)CCC(OC(C)=O)C(=C)C` (stereo not given): in the experiment with HL-60 [7], the outcome was inactive.

For `C=C1CC[C@@H](OC(C)=O)[C@]2(C)C[C@H](OC(C)=O)[C@H]3C(=C)C(=O)O[C@@H]3C12` (stereo not given in full), the result with HL-60 [8], in the experiment with HL-60 [10], in the experiment on SK-MEL-1 [11], with SK-MEL-1 [12], in the experiment with HL-60 [13] and with HL-60 [14] was Active. In addition, the outcome in the experiment with HL-60 [15] and in the experiment on HL-60 [16] was Active. Also, the Activity with HL-60 [9] amounted to 30%; in the experiment with HL-60 [1] it was 18.5%; in the experiment with HL-60 [2], 22%; with HL-60 [3], 26.8%; in the experiment with HL-60 [4], 30%. For the same molecule, the IC50 stood at 72.4 µM in the experiment on A549, 9.2 µM in the experiment on U-937, 9.4 µM in the experiment on HL-60 [5] and 14.3 µM in the experiment on SK-MEL-1 [6].

In the case of `C=C1C(=O)O[C@H]2C[C@@]3(C)[C@H](OC(C)=O)CC[C@@](C)(O)[C@H]3[C@@H](O)[C@H]12`, the outcome with HL-60 [7] was inactive. The IC50 with A549, in the experiment on U-937, in the experiment with HL-60 [5] and in the experiment with SK-MEL-1 [6] was greater than 100 µM in each case.

For `C=C1C(=O)O[C@H]2C[C@@]3(C)[C@H](O)CC[C@@](C)(O)[C@H]3[C@@H](O)[C@H]12`, the result in the experiment on HL-60 [7] was inactive.

For `C=C1C(=O)O[C@H]2C[C@@]3(C)[C@H](O)CCC(=C)[C@H]3[C@@H](OC(=O)/C(C)=C/C)[C@H]12`, in the experiment on HL-60 [7], the outcome was inactive.
